Experimental data pooled from the literature.
Lines come from different studies, so protocols differ. ≈ marks a conversion by molar mass, not a printed value.

SMILES	target or system	assay	system	conditions	measurement	value
COc1c(C)c2c(c(O)c1C/C=C(\C)CCC(=O)O)C(=O)OC2	Enterovirus B	viral replication, inhibitor	Vero, B4		EC50	> 100 µM
COC(=O)c1cc(-c2cccc(NC(=S)Nc3ccccc3Cl)c2)on1	Acinetobacter baumannii	microbial growth, broth dilution	BAA1605		MIC	> 64 mg/L
C=C1CC[C@H](O)C/C1=C/C=C1\CCC[C@]2(C)[C@@H]([C@H](C)CCCC(C)C)CC[C@@H]12	Hepatitis C virus	viral replication, inhibitor, luciferase	GETYPE2A	72 h, replicon	EC50	12.3 µM
CC1CC(C)(C)CC2(C1)SC(C)C(=O)N2NC(=O)c1[nH]c2ccc(Cl)cc2c1-c1ccccc1 (stereo not shown)	Enterovirus B	viral replication, inhibitor	Vero, B4		EC50	> 100 µM
COC(=O)c1cc(-c2cccc(NC(=O)Nc3ccc(C(F)(F)F)cc3)c2)on1	Acinetobacter baumannii	microbial growth, broth dilution	BAA1605		MIC	> 64 mg/L
COc1ccc2[nH]cc(CCNc3nccc(Nc4cccc5c4ccn5C)n3)c2c1	BXPC-3	cell growth or viability, fluorescence		72 h	IC50	0.008 µM
COC(=O)c1cc(-c2cccc(NC(=S)NC3CCCCC3)c2)on1	Acinetobacter baumannii	microbial growth, broth dilution	BAA1605		MIC	> 64 mg/L
CN[C@@H]1[C@H](O)[C@H](NC)[C@H]2O[C@@]3(O)C(=O)C[C@@H](C)O[C@H]3O[C@@H]2[C@H]1O	Proteus mirabilis	microbial growth, broth dilution	ATCC25933		MIC	> 200 mg/L
C1COCCN1.COc1ccc(/C=C\c2cc(I)c(OC)c(I)c2)cc1OP(=O)(O)O	BXPC-3	cell growth or viability, SRB		48 h	GI50	0.35 mg/L
COc1cccc2c1C(=O)c1c(O)c3c(c(O)c1C2=O)C[C@@](O)(C(=O)CO)C[C@@H]3O[C@H]1C[C@H](N)[C@H](O)[C@H](C)O1	SK-MEL	cell growth or viability		48 h	IC50	1.1 mg/L
Cc1ccc(-c2nc3ccc(C)cn3c2CC(=O)N(C)C)cc1	Mycobacterium kansasii	microbial growth		6 days	MIC	> 50 µM
N#CC(C#N)=NNc1cccc(Cl)c1	human Hepatocyte	cell growth or viability			IC50	4.81 µM
Cl.Oc1cccc2c1[nH]c1c(C3=CC4(O)CC/C=C\CCCCN5CCC3C3(CC6/C=C\CCCCN6C43)C5)nccc12 (single isomer, unassigned; (+))	SK-MEL	cell growth or viability, neutral red		48 h	IC50	0.78 mg/L
CO[C@H]1/C=C/O[C@@]2(C)Oc3c(C)c(O)c4c(O)c(c(/C=N/N5CCN(C)CC5)c(O)c4c3C2=O)NC(=O)/C(C)=C\C=C\[C@H](C)[C@H](O)[C@@H](C)[C@@H](O)[C@@H](C)[C@H](OC(C)=O)[C@@H]1C	Mycobacterium kansasii	microbial growth		6 days	MIC	< 0.78 µM
COc1ccc(/C=C\c2cc(F)c(OC)c(OC)c2)cc1O	BXPC-3	cell growth or viability, SRB		48 h	GI50	0.745 mg/L (≈ 2.45 µM)
Cl.O[C@]12C=C(c3nccc4c3[nH]c3ccccc34)[C@@H]3CCN(CCCC/C=C\CC1)C[C@@]31C[C@@H]3/C=C\CCCCN3[C@H]12	SK-MEL	cell growth or viability, neutral red		48 h	IC50	0.57 mg/L
